The results in this text go back to publication PMC3589814 (Journal of molecular biology, 2012).

Holding throughout (assay): isothermal titration calorimetry
Holding throughout (type): binding
A general note: In ITC the heat of successive injections is recorded.

For assay [1], the target named is ScRR1 (Saccharomyces cerevisiae, UniProt P21524, Q288A). The method, boiled down:
(§1)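 Yeast RR1 (wild type or loop 2 mutant) in the ITC cell at 25 °C, in 50 mM Hepes pH 7.0 with 5 mM MgCl₂, 5 mM DTT and 5% glycerol (20 µM protein for wild type). Titrant was 0.5 mM dGTP. For ADP binding the protein was pre-saturated with dGTP (500 µM); for CDP binding it was pre-saturated with AMPPNP. Blank-corrected heats were fitted to a one-site model, and Kd was taken from the association constant.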

Assay [2] deals with ScRR1 (Saccharomyces cerevisiae, UniProt P21524, R293A). Summed up: as §1
Chain of ScRR1 (Saccharomyces cerevisiae, UniProt P21524, R293A) (P21524 whole entry R293A): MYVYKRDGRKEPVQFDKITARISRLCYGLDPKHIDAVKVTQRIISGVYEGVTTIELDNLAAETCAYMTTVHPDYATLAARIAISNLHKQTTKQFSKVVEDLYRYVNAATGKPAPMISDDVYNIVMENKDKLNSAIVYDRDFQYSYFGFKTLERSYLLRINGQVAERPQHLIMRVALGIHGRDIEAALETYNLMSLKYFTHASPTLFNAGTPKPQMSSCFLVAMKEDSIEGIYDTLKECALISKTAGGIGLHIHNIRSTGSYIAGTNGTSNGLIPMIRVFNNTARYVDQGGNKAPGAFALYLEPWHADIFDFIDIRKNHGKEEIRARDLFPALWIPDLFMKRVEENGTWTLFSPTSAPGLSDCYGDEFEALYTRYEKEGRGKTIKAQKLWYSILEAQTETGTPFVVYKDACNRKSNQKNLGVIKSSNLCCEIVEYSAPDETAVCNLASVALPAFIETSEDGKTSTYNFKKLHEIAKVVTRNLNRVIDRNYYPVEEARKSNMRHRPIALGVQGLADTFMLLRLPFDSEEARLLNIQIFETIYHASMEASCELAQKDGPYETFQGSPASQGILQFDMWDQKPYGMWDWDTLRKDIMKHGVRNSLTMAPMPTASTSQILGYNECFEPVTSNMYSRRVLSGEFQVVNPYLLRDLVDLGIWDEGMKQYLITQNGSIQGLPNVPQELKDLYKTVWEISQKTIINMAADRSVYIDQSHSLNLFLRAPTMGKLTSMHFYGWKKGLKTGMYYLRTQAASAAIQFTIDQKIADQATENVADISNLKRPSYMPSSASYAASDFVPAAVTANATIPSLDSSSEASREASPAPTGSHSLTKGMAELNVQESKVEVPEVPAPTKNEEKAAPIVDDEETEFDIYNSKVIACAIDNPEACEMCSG
The target in assay [3] is T1, ScRR1 (Saccharomyces cerevisiae, UniProt P21524).
T1 sequence (P21524 1-888): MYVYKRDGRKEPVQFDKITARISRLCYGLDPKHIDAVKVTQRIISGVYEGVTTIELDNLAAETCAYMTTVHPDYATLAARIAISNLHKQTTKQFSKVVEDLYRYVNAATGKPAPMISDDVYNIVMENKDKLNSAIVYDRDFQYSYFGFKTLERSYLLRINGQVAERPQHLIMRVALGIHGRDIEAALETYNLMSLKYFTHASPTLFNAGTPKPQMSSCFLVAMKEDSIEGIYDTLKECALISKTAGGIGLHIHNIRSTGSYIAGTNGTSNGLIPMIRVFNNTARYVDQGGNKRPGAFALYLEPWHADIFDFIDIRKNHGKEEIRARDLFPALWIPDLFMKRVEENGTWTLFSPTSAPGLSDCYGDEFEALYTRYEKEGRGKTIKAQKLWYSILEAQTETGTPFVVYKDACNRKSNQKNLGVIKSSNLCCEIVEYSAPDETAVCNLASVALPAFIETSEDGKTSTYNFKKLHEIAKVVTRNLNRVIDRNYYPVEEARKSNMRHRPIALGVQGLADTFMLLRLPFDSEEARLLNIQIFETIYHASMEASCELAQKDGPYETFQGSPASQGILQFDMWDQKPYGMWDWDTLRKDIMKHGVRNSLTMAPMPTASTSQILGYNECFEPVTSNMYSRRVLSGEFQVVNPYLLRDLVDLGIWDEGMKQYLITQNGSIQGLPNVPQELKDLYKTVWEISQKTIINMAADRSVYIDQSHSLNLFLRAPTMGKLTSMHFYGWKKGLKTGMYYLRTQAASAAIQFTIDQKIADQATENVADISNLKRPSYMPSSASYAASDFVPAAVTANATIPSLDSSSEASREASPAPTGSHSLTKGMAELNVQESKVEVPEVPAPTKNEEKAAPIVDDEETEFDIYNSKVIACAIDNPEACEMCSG
The method, boiled down: as §1

Chain of ScRR1 (Saccharomyces cerevisiae, UniProt P21524, Q288A) (P21524 whole entry Q288A): as the sequence (P21524 whole entry R293A) above, with Q288A, A293R counted along it

A word on the Kd: it is the free concentration of one partner at which half of the binding sites on the other are occupied at equilibrium, for simple one-to-one binding. Turning to `Nc1nc2c(ncn2[C@H]2C[C@H](O)[C@@H](COP(=O)(O)OP(=O)(O)OP(=O)(O)O)O2)c(=O)[nH]1` [dGTP], the Kd at ScRR1 [1] was determined as 520 nM; at ScRR1 [2] it was 570 nM; at ScRR1 [3] it was 270 nM.
